# Screens (PubChem)
# Sampled rows, rich in hits. Any-hit rate of the full collection: about 2.7%.
# PREPL inh: inhibits the human prolyl oligopeptidase-like enzyme; Q4J6C6; recombinant PREPL, fluorescence polarization activity-based probe; inhibition, % at 5.96 µM; actives 0.68% (n = 320,000); AID 2751; in the data active = inhibition above about 43%
# NTR1 agonist: activates human neurotensin receptor 1 | P30989 | NTR1-U2OS beta-arrestin-GFP spot imaging, agonist mode | activation, % at 20 µM | actives 0.17% (n = 330,000);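 active = activation at or above 40% of the spot to cytoplasm intensity ratio, with at least 20 cells analyzed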
# MC4R antag cAMP: human MC4R antagonism in cAMP assay | MC4R-expressing cells, MTII-stimulated cAMP, LANCE TR-FRET | actives 0.48% (n = 360,000) | inhibition, % at 6.5 µM | AID 540295;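 active = inhibition above its plate's cutoff, the mean of tested wells on that plate plus 3 SD, cut at about 29% in these data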
#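 System: U2OS cells stably expressing human melanocortin 4 receptor (MC4R). Reagent: Melanotan II challenge after compound preincubation. Doses: 6.5 µM. Times: 30-min compound, 1-h challenge, 1-h detection, room temperature. Measured by: TR-FRET with Eu-cAMP and labeled anti-cAMP, 671 nm. Replicates: singlicate.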
# Lipid droplet: modulators of hepatic lipid droplet formation; AID 1656; inhibition, % at 6.5 µM; actives 0.4% (n = 240,000); AML12 mouse hepatocytes, oleate lipid droplets, BODIPY imaging;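 active = lipid droplet intensity inhibited by at least 50%, with more than 500 cells counted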
#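 Test system: AML12 hepatocytes (mouse); reagent: oleate loading, 100 µM; dosing: one dose, 6.5 µM compound; incubation: overnight exposure; signal: fluorescence imaging, 20x objective, two fields per well; read-out basis: % inhibition of corrected integrated BODIPY droplet signal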
# MC4R barr agon: agonists of human melanocortin 4 receptor (MC4R) beta-arrestin; activation, % at 8.9 µM; P32245; U2OS MC4R beta-arrestin complementation, luminescence; percent of melanotan II response, DMSO zero; actives 0.98% (n = 360,000);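 active = activation above a per-plate cutoff, the mean activation of sample wells on that plate plus 3 SD, cut at about 8% in these data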
# m5-HT2A agonist: mouse HTR2A agonism via beta-arrestin recruitment. actives 0.66% (n = 360,000). activation, % at 7.6 µM. CHO-K1 mHTR2A beta-arrestin complementation, luminescence; percent of 30 µM serotonin response. P35363;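 active = activation above a run cutoff, the mean activation of all tested compounds plus 3 SD, cut at about 14% in these data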
# Target sequence (P35363 whole entry, looked up): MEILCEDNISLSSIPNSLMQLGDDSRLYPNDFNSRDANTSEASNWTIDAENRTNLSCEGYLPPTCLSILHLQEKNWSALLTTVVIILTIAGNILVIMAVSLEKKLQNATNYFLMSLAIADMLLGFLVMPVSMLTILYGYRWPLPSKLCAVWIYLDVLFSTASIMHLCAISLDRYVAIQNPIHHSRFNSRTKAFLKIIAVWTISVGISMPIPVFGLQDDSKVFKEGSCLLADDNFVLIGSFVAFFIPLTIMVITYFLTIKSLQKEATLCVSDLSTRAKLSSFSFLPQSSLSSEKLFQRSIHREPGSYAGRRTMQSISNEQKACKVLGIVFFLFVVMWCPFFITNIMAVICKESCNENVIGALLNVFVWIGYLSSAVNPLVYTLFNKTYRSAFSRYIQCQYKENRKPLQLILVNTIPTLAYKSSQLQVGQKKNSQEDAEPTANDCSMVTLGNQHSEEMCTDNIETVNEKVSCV
# OPRM1 ag: activates human mu opioid receptor in HTR2A counterscreen; shares compounds with m5-HT2A agonist; activation, % at 9.3 µM; actives 5.3% (n = 2,300); U2OS OPRM1 beta-arrestin PathHunter, luminescence; DMSO 0%, DAMGO 9.3 µM 100%;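 active = mean activation above the mean of DMSO-only wells plus 3 SD, cut at about 0.5% in these data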
# HTR2A ag conf: confirmation of mouse HTR2A serotonin receptor agonists; AID 624381; activation, % at 7.6 µM; shares compounds with m5-HT2A agonist; actives 19% (n = 2,300); CHO-K1 PathHunter beta-arrestin recruitment, luminescence; DMSO 0%, 30 µM serotonin 100%;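 active = mean activation across triplicates above the hit threshold derived in the original primary screen, cut at about 15% in these data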
# A number is an active result; . = inactive; / = no result given.
SMILES,PREPL inh,NTR1 agonist,MC4R antag cAMP,Lipid droplet,MC4R barr agon,m5-HT2A agonist,OPRM1 ag,HTR2A ag conf
CCC(c1nnnn1-c1ccc2c(c1)OCCO2)N1CCN(C/C=C/c2ccccc2)CC1 (stereo unspecified),/,/,/,/,/,20,.,62
COc1ccc(S(=O)(=O)N2CCC(N3CCN(Cc4ccccc4)CC3)CC2)cc1,.,.,.,.,.,22,.,42
Cc1ccc2c(c1)/C(=C/c1ccc(F)cc1)C(=O)N2,.,.,.,.,.,.,/,/
CCc1nnc(NC(=O)CSc2nc3cc(OC)ccc3cc2C)s1,.,.,.,.,.,.,/,/
O=C(O)/C=C/C(=O)Nc1ccc(S(=O)(=O)Nc2nccs2)cc1,.,.,.,.,.,.,/,/
S=C(NCC1CCCO1)NC1CC1 (stereo unspecified),.,.,.,.,.,.,/,/
Cc1ccc2c(Cl)cc(Cl)c(OCC(=O)NCc3ccco3)c2n1,/,/,/,.,/,/,/,/
Cc1ccnc(NC(=O)c2cccc(NC(=O)CC3SC(N4CCCCC4)=NC3=O)c2)c1 (stereo unspecified),.,.,.,/,.,14.7,.,.
COc1cccc(N2CCN(Cc3nc(N)nc(N4CCCc5ccccc54)n3)CC2)c1,.,.,.,.,.,17,.,42
Cc1ccc2[nH]c(=O)c(CN(CCO)C(=O)N(C)C)cc2c1,.,.,.,/,.,22,.,.
CCN1CCN(Cc2nnc(-c3ccc(C)cc3)o2)CC1,.,.,.,.,.,17,.,.
O=C(CC(Nc1ccccc1)C(=O)O)c1ccccc1 (stereo unspecified),.,.,.,/,.,.,/,/
COc1ccc2c(c1)C(O)C(CO)C(C(=O)O)C2 (stereo unspecified),/,/,.,/,.,15.8,.,.
CCC/C=C(\CCC)C(NC(=O)c1ccc(C(F)(F)F)cc1)c1ccccc1 (stereo unspecified),.,.,/,/,/,/,/,/
Cc1cccc(NC(=O)CSc2nnc(-c3ccco3)n2CC2CCCO2)n1 (stereo unspecified),.,.,.,.,.,15,.,.
CN(Cc1ccccc1)CC(O)COc1ccc(CNCCOc2cccnc2)cc1 (stereo unspecified),.,.,.,.,.,17.8,.,37.7
Cc1cccc(C)c1NC(=O)CSc1nnc(C)n1CC1CCCO1 (stereo unspecified),.,.,.,.,.,.,/,/
Cc1ccc(S(=O)(=O)CC(CN2CCCCC2)N2CCCCC2)cc1 (stereo unspecified),/,/,.,.,.,.,/,/
CCOC(=O)C1(Cc2ccccc2)CCCCCC1=O (stereo unspecified),/,/,.,/,.,.,/,/
O=C(NCc1ccccn1)C1CC(=O)N(C2CCCC2)C1 (stereo unspecified),.,.,.,/,.,20,.,.
CCCn1c(N)c(Sc2ccc([N+](=O)[O-])cc2)c(=O)n(CCC)c1=O,.,.,.,.,.,17,.,.
CCCCN(CC)CCCNC(=O)CC1Oc2ccccc2NC1=O (stereo unspecified),.,.,.,.,.,26.7,.,89.7
O=C(CN1C(=O)NC(c2ccccc2)(c2ccccc2)C1=O)NCc1ccco1,.,.,.,/,.,15.2,.,.
CN=C(c1ccc(C)cc1)n1c(=S)nc(-c2ccc(C)cc2)n(C)c1=S,.,.,.,.,.,15.5,.,.
C#CCOCCOCCOCCNc1nc(N2CCN(C(=O)[C@H](CCCCN)n3cc(C(N)CO)nn3)CC2)nc(N2CCN(C(=O)[C@H](CCC(=O)O)n3cc(C(N)Cc4ccc(O)cc4)nn3)CC2)n1 (stereo partly specified),/,.,/,.,/,/,/,/
SMILES,PREPL inh,NTR1 agonist,MC4R antag cAMP,Lipid droplet,MC4R barr agon,m5-HT2A agonist,OPRM1 ag,HTR2A ag conf
CCc1nc2c3cnn(-c4cc(Cl)ccc4C)c3ncn2n1,.,.,.,/,.,16,.,.
CCOC(=O)NC(=O)COC(=O)CNC(=O)c1cccc(OC)c1,.,.,.,.,.,20.3,.,.
COc1cccc(CNC(=O)COC(=O)c2ccc(Cl)s2)c1,.,.,.,/,.,.,/,/
COc1ccc(Br)cc1CN1CCN(C(=O)c2ccco2)CC1,.,.,.,.,.,.,/,/
CCC/C(O)=C1\C(=O)CCCC1=NCCc1ccc(OCC)c(OCC)c1,.,.,.,.,.,15,.,.
Nc1nc(N2CCN(Cc3ccccc3)CC2)n[nH]1,.,.,.,.,.,39,.,110
CNC(=O)C[C@H]1C(=O)N(c2ccc(OC)cc2)C[C@@H]1CSC,/,/,.,/,.,.,/,/
Cc1cc(Cl)c(OCCCNCc2ccccc2)c(Br)c1,.,.,.,/,.,20,.,.
CCC(C)(C)c1ccc(OCCCC[n+]2ccc(C)cc2)c(C(C)(C)CC)c1,.,.,/,.,/,/,/,/
c1ccc(C(c2nnnn2C2CCCC2)N2CCN(c3nc4ccccc4s3)CC2)cc1 (stereo unspecified),.,.,.,.,.,.,/,/
C[C@@H]1CN([C@@H](C)CO)S(=O)(=O)c2ccc(-c3ccccc3)cc2O[C@@H]1CN(C)Cc1ccccc1C(=O)O,/,/,.,/,.,18.9,.,.
O=C(CN1C(=O)c2ccccc2C1=O)N1CCN(C(=O)c2ccco2)CC1,.,.,.,.,.,.,/,/
CC(C)(C)OC(=O)C[C@@H]1C/C=C\C[C@H](CC(=O)NCCO)C(=O)NC[C@H](c2ccccc2)OC1=O,.,.,.,/,.,.,/,/
Cc1cc(C)c(C)c(S(=O)(=O)N2CCN(C(=O)c3ccccn3)CC2)c1C,.,.,.,/,.,16,1.1,.
CC(C)Cn1c(N)c(C(=O)COC(=O)c2cc(-c3ccccc3)nc3ccccc23)c(=O)n(C)c1=O,.,.,.,.,.,.,/,/
CCOc1ccc(N(CC(=O)N2CCOCC2)S(=O)(=O)c2ccc(SC)cc2)cc1,.,.,.,.,.,.,/,/
Cc1cc(C)c(NC(=S)NC(CO)(CO)CO)c(C)c1,.,.,.,.,.,.,/,/
O=C(C[C@H]1C/C=C\CC[C@H](Cc2ccc(F)cc2)C(=O)OC[C@H]2CCCN2C1=O)NCCO,.,.,.,/,.,.,/,/
N#Cc1c(Cl)nc(N/N=C/c2ccccc2)c(Cl)c1Cl,.,.,.,.,.,.,/,/
CCOc1ccc(C(=O)NCC(=O)NNC(=O)C2COc3ccccc3O2)cc1OCC (stereo unspecified),.,.,.,/,.,19,.,.
COc1ccc(NC(=O)N2CCCC(C(=O)Nc3cccc(C)c3C)C2)cc1 (stereo unspecified),.,.,.,.,.,16,.,.
CCC(C)(C)NC(=O)C(c1ccc(OC)cc1)N(Cc1ccco1)C(=O)CCC(=O)Nc1cc(C)on1 (stereo unspecified),.,.,.,.,.,.,/,/
Cc1nnsc1C(=O)N1CCCC1(C)C(=O)O (stereo unspecified),/,/,.,/,.,26.8,.,.
Cc1cc(NC(=O)c2cc([N+](=O)[O-])ccc2Cl)no1,.,.,.,.,.,17,.,.
O=C1NC[C@@H](CCCCN2C[C@H](Cc3ccccc3)N(CCC3CCCCC3)C(=O)C2=O)N(Cc2ccccc2)C1=O,/,/,/,/,/,15.4,.,.
